Experimental data as given in ChEMBL document CHEMBL4689842, “EUbOPEN Chemogenomics Library wave 1” (2021).

What was measured:
U2OS = assay: Multiplex assay against U2OS; format: toxicity, cell-based; conditions: human
How it was run: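 Tubulin, mitochondrial-mass and membrane-permeability phenotypes are per cents of healthy-nucleus cells. Cells were gated by CellPathfinder machine learning into Hoechst high-intensity objects or normal cells, normal cells into healthy, pyknosed or fragmented nuclei, and pyknosed cells into mitotic or apoptotic. Before that, live cells stained at seeding with Hoechst33342, BioTracker Green Microtubule Cytoskeleton Dye, MitoTracker Red and Annexin V Alexa Fluor 680 were imaged on a CQ1 microscope at 37°C and 5% CO2 after compound addition.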

Fibroblast = assay: Incucyte cell viability with human fibroblast; format: toxicity, cell-based; conditions: 10 µM, compound concentration 10 uM; note: filed as whole numbers so only -1 and 0 and 1 occur
[1] = 12 h, 1 µM, compound concentration 1 uM, replicate 1
[2] = 12 h, 1 µM, compound concentration 1 uM, replicate 2
[3] = 12 h, 10 µM, compound concentration 10 uM, replicate 1
[4] = 12 h, 10 µM, compound concentration 10 uM, replicate 2
[5] = 24 h, 1 µM, compound concentration 1 uM, replicate 1
[6] = 24 h, 1 µM, compound concentration 1 uM, replicate 2
[7] = 24 h, 10 µM, compound concentration 10 uM, replicate 1
[8] = 24 h, 10 µM, compound concentration 10 uM, replicate 2

SMILES: CCOC(=O)CCNc1cc(N2CCc3ccccc3CC2)nc(-c2ccccn2)n1
- Population Apoptotic (%) (U2OS; [1]): 37%
- Population Fragmented Nuclei (%) (U2OS; [1]): 7%
- Population Healthy Nuclei (%) (U2OS; [1]): 85%
- Population Hoechst High Intensity Objects (%) (U2OS; [1]): 3%
- Population Membrane Permeable-Phenotype (%) (U2OS; [1]): 14%
- Population Mitochondria Different-Phenotype (%) (U2OS; [1]): 40%
- Population Mitotic Cells (%) (U2OS; [1]): 62%
- Population Normal (%) (U2OS; [1]): 96%
- Population Pyknosed Nuclei (%) (U2OS; [1]): 6%
- Population Tubulin-Different-Phenotype (%) (U2OS; [1]): 30%
- Total Cell Count (U2OS; [1]): 244
- Population Apoptotic (%) (U2OS; [2]): 45%
- Population Fragmented Nuclei (%) (U2OS; [2]): 4%
- Population Healthy Nuclei (%) (U2OS; [2]): 86%
- Population Hoechst High Intensity Objects (%) (U2OS; [2]): 8%
- Population Membrane Permeable-Phenotype (%) (U2OS; [2]): 13%
- Population Mitochondria Different-Phenotype (%) (U2OS; [2]): 27%
- Population Mitotic Cells (%) (U2OS; [2]): 54%
- Population Normal (%) (U2OS; [2]): 91%
- Population Pyknosed Nuclei (%) (U2OS; [2]): 9%
- Population Tubulin-Different-Phenotype (%) (U2OS; [2]): 23%
- Total Cell Count (U2OS; [2]): 141
- Population Apoptotic (%) (U2OS; [3]): 46%
- Population Fragmented Nuclei (%) (U2OS; [3]): 7%
- Population Healthy Nuclei (%) (U2OS; [3]): 82%
- Population Hoechst High Intensity Objects (%) (U2OS; [3]): 5%
- Population Membrane Permeable-Phenotype (%) (U2OS; [3]): 11%
- Population Mitochondria Different-Phenotype (%) (U2OS; [3]): 32%
- Population Mitotic Cells (%) (U2OS; [3]): 53%
- Population Normal (%) (U2OS; [3]): 94%
- Population Pyknosed Nuclei (%) (U2OS; [3]): 10%
- Population Tubulin-Different-Phenotype (%) (U2OS; [3]): 34%
- Total Cell Count (U2OS; [3]): 133
- Population Apoptotic (%) (U2OS; [4]): 40%
- Population Fragmented Nuclei (%) (U2OS; [4]): 3%
- Population Healthy Nuclei (%) (U2OS; [4]): 92%
- Population Hoechst High Intensity Objects (%) (U2OS; [4]): 9%
- Population Membrane Permeable-Phenotype (%) (U2OS; [4]): 9%
- Population Mitochondria Different-Phenotype (%) (U2OS; [4]): 29%
- Population Mitotic Cells (%) (U2OS; [4]): 60%
- Population Normal (%) (U2OS; [4]): 90%
- Population Pyknosed Nuclei (%) (U2OS; [4]): 3%
- Population Tubulin-Different-Phenotype (%) (U2OS; [4]): 26%
- Total Cell Count (U2OS; [4]): 126
- Population Apoptotic (%) (U2OS; [5]): 33%
- Population Fragmented Nuclei (%) (U2OS; [5]): 5%
- Population Healthy Nuclei (%) (U2OS; [5]): 91%
- Population Hoechst High Intensity Objects (%) (U2OS; [5]): 1%
- Population Membrane Permeable-Phenotype (%) (U2OS; [5]): 11%
- Population Mitochondria Different-Phenotype (%) (U2OS; [5]): 36%
- Population Mitotic Cells (%) (U2OS; [5]): 66%
- Population Normal (%) (U2OS; [5]): 98%
- Population Pyknosed Nuclei (%) (U2OS; [5]): 3%
- Population Tubulin-Different-Phenotype (%) (U2OS; [5]): 36%
- Total Cell Count (U2OS; [5]): 264
- Population Apoptotic (%) (U2OS; [6]): 16%
- Population Fragmented Nuclei (%) (U2OS; [6]): 8%
- Population Healthy Nuclei (%) (U2OS; [6]): 87%
- Population Hoechst High Intensity Objects (%) (U2OS; [6]): 10%
- Population Membrane Permeable-Phenotype (%) (U2OS; [6]): 10%
- Population Mitochondria Different-Phenotype (%) (U2OS; [6]): 28%
- Population Mitotic Cells (%) (U2OS; [6]): 83%
- Population Normal (%) (U2OS; [6]): 89%
- Population Pyknosed Nuclei (%) (U2OS; [6]): 4%
- Population Tubulin-Different-Phenotype (%) (U2OS; [6]): 23%
- Total Cell Count (U2OS; [6]): 146
- Population Apoptotic (%) (U2OS; [7]): 64%
- Population Fragmented Nuclei (%) (U2OS; [7]): 7%
- Population Healthy Nuclei (%) (U2OS; [7]): 83%
- Population Hoechst High Intensity Objects (%) (U2OS; [7]): 5%
- Population Membrane Permeable-Phenotype (%) (U2OS; [7]): 7%
- Population Mitochondria Different-Phenotype (%) (U2OS; [7]): 37%
- Population Mitotic Cells (%) (U2OS; [7]): 35%
- Population Normal (%) (U2OS; [7]): 94%
- Population Pyknosed Nuclei (%) (U2OS; [7]): 8%
- Population Tubulin-Different-Phenotype (%) (U2OS; [7]): 13%
- Total Cell Count (U2OS; [7]): 181
- Population Apoptotic (%) (U2OS; [8]): 81%
- Population Fragmented Nuclei (%) (U2OS; [8]): 4%
- Population Healthy Nuclei (%) (U2OS; [8]): 88%
- Population Hoechst High Intensity Objects (%) (U2OS; [8]): 7%
- Population Membrane Permeable-Phenotype (%) (U2OS; [8]): 8%
- Population Mitochondria Different-Phenotype (%) (U2OS; [8]): 36%
- Population Mitotic Cells (%) (U2OS; [8]): 18%
- Population Normal (%) (U2OS; [8]): 92%
- Population Pyknosed Nuclei (%) (U2OS; [8]): 7%
- Population Tubulin-Different-Phenotype (%) (U2OS; [8]): 9%
- Total Cell Count (U2OS; [8]): 165
- Growth Rate (Fibroblast; 0 h, replicate number 2, timepoint 0 hours): 0
- Growth Rate (Fibroblast; 6 h, replicate number 1, timepoint 6 hours): 1
- Growth Rate (Fibroblast; 12 h, replicate number 1, timepoint 12 hours): 1
- Growth Rate (Fibroblast; 18 h, replicate number 1, timepoint 18 hours): 1
- Growth Rate (Fibroblast; 24 h, replicate number 1, timepoint 24 hours): 1
